Biological target: Transcription factor p65 (Human, UniProt Q04206)
Assay: Inhibition of NFkappaB p65 in human RPMI-8226 cells incubated for 2 hrs by ELISA
How it was run: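 Target levels measured by ELISA kits in RPMI-8226 cells. Cells were seeded and grown 24 h at 37 °C, then exposed 72 h to a semi-log series of concentrations. Sample was incubated 2 h at 37 °C, followed by detection reagents A and B (1 h each), TMB substrate and stop solution, with OD read at 450 nm. IC50 was taken from sigmoidal dose-response nonlinear regression of % activity.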

Chain of Transcription factor p65 (Q04206 whole entry): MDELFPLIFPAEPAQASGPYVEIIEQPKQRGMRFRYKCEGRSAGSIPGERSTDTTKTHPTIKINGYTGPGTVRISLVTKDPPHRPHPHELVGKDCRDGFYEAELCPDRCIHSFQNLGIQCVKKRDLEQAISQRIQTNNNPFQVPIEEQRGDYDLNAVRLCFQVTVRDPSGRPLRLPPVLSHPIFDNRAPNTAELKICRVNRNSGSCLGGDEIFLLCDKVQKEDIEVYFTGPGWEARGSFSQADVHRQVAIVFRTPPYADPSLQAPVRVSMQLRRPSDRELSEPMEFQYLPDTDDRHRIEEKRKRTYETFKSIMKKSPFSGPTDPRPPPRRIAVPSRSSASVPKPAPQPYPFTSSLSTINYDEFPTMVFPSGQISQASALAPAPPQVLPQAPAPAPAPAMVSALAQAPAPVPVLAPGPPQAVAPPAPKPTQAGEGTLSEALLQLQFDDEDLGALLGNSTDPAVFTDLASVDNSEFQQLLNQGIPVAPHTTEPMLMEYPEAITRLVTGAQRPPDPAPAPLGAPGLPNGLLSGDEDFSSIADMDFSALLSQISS

Structure (SMILES) | IC50
COc1cc2ncnc(Nc3ccc(F)c(Cl)c3)c2cc1OCCCN1CCOCC1 [ZD1839] | 55 nM
COc1ccc(/C=C/C(=O)c2nnn(-c3ccc(Cl)cc3)c2C)cc1OC | 134 nM
